Data taken from ChEMBL document CHEMBL1157752, “Lessons learned from herbal medicinal products: the example of St. John's Wort (perpendicular)” (J Nat Prod, 2010).

Tests used:
Cytochrome P450 3A4 = Cytochrome P450 3A4 (Homo sapiens, UniProt P08684)
[1] = target: Delta-type opioid receptor (Homo sapiens, UniProt P41143); assay: Binding affinity to delta opioid receptor
Rattus norvegicus [2] = assay: Antidepressant activity in rat assessed as immobility time at 0.6 mg/kg, po by forced swimming test (reference value: 150.3 +/- 11.1 sec); format: functional
Rattus norvegicus [3] = assay: Antidepressant activity in rat assessed as immobility time at 1.3 mg/kg, po by forced swimming test (reference value: 150.3 +/- 11.1 sec); format: functional
Method in brief: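 Rats received single compounds by mouth in a Porsolt forced swimming test. The read-out was immobility time in seconds, compared with a saline control, with imipramine 20 mg/kg po as the reference antidepressant. Values are mean ± SEM, n = 10 per group.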

Rattus norvegicus [4] = assay: Antidepressant activity in rat assessed as immobility time at 0.08 mg/kg, po by forced swimming test (reference value: 158.7 +/- 8.9 sec); format: functional
Method in brief: (§1)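 Rat forced swimming test (Porsolt): test substances given orally, and immobility time in seconds is recorded as mean ± SEM. Imipramine serves as the reference antidepressant.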

[5] = Permeability across basolateral to apical side in human Caco-2 cells; format: ADME, cell-based; settings: read-out: permeability
Method in brief: (§2)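 Caco-2 colon adenocarcinoma cells were grown as monolayers in Transwell chambers, and compound was dosed to the apical or the basolateral side. Transport was measured apical to basolateral (absorption) and basolateral to apical (efflux). The result is given as apparent permeability in cm/s.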

[6] = target: T1, Corticotropin-releasing factor receptor 1 (Homo sapiens, UniProt P34998); assay: Inhibition of CRF1 receptor
T1 sequence (P34998 whole entry): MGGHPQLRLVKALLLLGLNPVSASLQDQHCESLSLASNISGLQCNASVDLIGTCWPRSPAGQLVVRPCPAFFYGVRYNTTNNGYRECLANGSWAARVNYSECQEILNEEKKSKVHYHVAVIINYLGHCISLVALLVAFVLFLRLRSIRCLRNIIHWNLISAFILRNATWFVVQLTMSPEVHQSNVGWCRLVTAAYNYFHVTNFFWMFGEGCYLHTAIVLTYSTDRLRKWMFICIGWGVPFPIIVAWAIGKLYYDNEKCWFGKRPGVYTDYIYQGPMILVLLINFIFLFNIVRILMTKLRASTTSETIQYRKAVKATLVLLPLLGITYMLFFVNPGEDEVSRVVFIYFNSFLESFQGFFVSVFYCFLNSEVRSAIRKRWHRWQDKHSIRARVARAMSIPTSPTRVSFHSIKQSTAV

Rattus norvegicus [7] = assay: Reduction in corticotropin-releasing hormone mRNA expression in rat hyphalamic paraventricular nucleus at 0.2 mg/kg, po, qd for 8 weeks; format: functional; set-up: scale not given: the % may be the effect or the level left
[8] = Permeability across apical to basolateral side in human Caco-2 cells; format: ADME, cell-based; settings: read-out: permeability
Method in brief: as §2

[9] = Plasma concentration in po dosed rat after 270 mins; format: ADME, organism-based
Method in brief: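 Rats were fed the pure compound orally, and plasma concentration was followed over time, including the 270 min point. AUC was expressed relative to the compound given alone, set at 100%.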

Rattus norvegicus [10] = assay: Antidepressant activity in rat assessed as immobility time at […], po by forced swimming test (reference value: 158.7 +/- 8.9 sec); format: functional
Rattus norvegicus [11] = assay: Antidepressant activity in rat assessed as immobility time at 0.5 mg/kg, po by forced swimming test (reference value: 158.7 +/- 8.9 sec); format: functional
Method in brief: as §1

Rattus norvegicus [12] = assay: Reduction in %5HT1A receptor mRNA expression in rat hippocampus at 0.2 mg/kg, po, qd for 8 weeks; format: functional; set-up: scale not given: the % may be the effect or the level left
D(3) dopamine receptor = D(3) dopamine receptor (Homo sapiens, UniProt P35462); assay: Binding affinity to dopamine D3 receptor
D(3) dopamine receptor, sequence (P35462 whole entry): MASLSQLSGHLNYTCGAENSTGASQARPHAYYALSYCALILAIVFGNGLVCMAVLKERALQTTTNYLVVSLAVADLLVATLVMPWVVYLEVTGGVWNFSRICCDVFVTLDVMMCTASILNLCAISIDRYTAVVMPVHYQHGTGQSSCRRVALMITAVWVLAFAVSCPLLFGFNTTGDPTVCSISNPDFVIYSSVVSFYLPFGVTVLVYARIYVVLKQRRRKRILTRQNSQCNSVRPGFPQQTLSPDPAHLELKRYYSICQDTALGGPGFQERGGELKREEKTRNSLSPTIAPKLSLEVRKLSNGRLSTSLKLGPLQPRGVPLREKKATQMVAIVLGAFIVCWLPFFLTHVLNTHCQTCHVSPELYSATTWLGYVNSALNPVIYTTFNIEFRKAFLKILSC

[13] = target: T1, Corticotropin-releasing factor receptor 1; assay: Inhibition of recombinant CRF1 receptor expressed in CHO cells assessed as inhibition of CRF-induced cAMP formation; format: functional, cell-based
Rattus norvegicus [14] = assay: Antidepressant activity in rat assessed as immobility time at 7.6 mg/kg, po by forced swimming test (reference value: 169.6 +/- 19 sec); format: functional
Method in brief: as §1

Rattus norvegicus [15] = assay: Antidepressant activity in rat assessed as immobility time at 1.3 mg/kg, po by forced swimming test (reference value: 169.6 +/- 19 sec); format: functional
Method in brief: as §1

Rattus norvegicus [16] = assay: Antidepressant activity in rat assessed as immobility time at 5.2 mg/kg, po by forced swimming test (reference value: 169.6 +/- 19 sec); format: functional
Method in brief: as §1

Rattus norvegicus [17] = assay: Antidepressant activity in rat assessed as immobility time at 2.6 mg/kg, po by forced swimming test (reference value: 169.6 +/- 19 sec); format: functional
Method in brief: as §1

Rattus norvegicus [18] = assay: Antidepressant activity in rat assessed as immobility time at 0.6 mg/kg, po by forced swimming test (reference value: 169.6 +/- 19 sec); format: functional
Method in brief: as §1

Rattus norvegicus [19] = assay: Antidepressant activity in rat assessed as immobility time at 20 mg/kg, po by forced swimming test (reference value: 169.6 +/- 19 sec); format: functional
Method in brief: as §1

Rattus norvegicus [20] = assay: Antidepressant activity in rat assessed as immobility time at 20 mg/kg, po by forced swimming test (reference value: 138.6 +/- 12 sec); format: functional
Rattus norvegicus [21] = assay: Antidepressant activity in rat assessed as immobility time at 20 mg/kg, po by forced swimming test (reference value: 150.3 +/- 11.1 sec); format: functional
Method in brief: as §1

Rattus norvegicus [22] = assay: Antidepressant activity in rat assessed as immobility time at 20 mg/kg, po by forced swimming test (reference value: 158.7 +/- 8.9 sec); format: functional
Method in brief: as §1

[23] = target: T2, Alpha-2C adrenergic receptor (Homo sapiens, UniProt P18825); assay: Binding affinity to adrenergic alpha2c receptor
T2 sequence (P18825 whole entry): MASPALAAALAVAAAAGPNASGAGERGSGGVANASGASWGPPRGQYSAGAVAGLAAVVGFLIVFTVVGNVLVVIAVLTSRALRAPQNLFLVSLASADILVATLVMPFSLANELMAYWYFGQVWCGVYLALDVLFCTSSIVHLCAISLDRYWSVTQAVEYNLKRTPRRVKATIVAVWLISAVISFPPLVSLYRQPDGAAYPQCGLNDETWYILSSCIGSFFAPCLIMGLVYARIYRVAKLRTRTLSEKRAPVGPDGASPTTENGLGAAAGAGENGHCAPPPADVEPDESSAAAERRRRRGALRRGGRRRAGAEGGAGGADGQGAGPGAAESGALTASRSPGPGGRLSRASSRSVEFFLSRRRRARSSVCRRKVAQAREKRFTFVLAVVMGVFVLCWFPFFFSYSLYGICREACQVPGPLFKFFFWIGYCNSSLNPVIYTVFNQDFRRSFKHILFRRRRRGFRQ

D(4) dopamine receptor = target: T3, D(4) dopamine receptor (Homo sapiens, UniProt P21917); assay: Binding affinity to dopamine D4 receptor
T3 sequence (P21917 whole entry): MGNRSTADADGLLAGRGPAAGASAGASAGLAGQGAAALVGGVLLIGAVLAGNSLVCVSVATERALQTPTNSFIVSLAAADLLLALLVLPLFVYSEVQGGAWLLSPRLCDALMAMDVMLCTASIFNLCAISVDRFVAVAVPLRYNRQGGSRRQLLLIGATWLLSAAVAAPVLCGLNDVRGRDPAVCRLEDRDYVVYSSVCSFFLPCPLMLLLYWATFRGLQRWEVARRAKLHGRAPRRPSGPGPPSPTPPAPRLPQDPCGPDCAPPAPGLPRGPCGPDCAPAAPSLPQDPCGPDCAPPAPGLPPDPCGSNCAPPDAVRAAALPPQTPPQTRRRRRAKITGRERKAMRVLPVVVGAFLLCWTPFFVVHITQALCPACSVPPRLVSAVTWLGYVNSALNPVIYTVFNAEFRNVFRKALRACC

Cytochrome P450 3A4, sequence (P08684 whole entry): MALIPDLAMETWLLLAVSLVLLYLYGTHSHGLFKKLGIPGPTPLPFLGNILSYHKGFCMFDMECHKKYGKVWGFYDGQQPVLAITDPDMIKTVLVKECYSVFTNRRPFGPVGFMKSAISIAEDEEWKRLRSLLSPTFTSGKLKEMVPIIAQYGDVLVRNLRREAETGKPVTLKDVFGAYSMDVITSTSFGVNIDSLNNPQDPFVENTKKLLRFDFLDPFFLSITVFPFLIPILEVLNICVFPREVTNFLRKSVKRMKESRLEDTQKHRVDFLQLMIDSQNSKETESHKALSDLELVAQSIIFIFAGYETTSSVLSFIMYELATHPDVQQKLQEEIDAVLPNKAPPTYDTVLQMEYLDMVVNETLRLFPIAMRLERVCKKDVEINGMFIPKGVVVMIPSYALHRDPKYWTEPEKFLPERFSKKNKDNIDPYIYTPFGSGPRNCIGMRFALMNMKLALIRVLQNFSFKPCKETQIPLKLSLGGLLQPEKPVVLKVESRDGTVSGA
Delta-type opioid receptor, sequence (P41143 whole entry): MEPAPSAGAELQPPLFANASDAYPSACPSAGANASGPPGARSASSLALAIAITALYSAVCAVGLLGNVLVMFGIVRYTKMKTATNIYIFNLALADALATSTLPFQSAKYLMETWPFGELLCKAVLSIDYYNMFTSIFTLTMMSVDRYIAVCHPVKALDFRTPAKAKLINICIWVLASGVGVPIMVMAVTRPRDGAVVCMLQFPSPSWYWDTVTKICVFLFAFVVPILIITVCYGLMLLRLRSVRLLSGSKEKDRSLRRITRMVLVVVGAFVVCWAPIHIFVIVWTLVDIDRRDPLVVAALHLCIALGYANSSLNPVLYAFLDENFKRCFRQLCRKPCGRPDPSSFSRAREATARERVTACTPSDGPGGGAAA

Question: Which IC50 (Cytochrome P450 3A4) does the source give for `O=c1c(-c2c(O)cc(O)c3c(=O)cc(-c4ccc(O)cc4)oc23)c(-c2ccc(O)cc2)oc2cc(O)cc(O)c12` here?
Answer: 80 nM

Question: With `O=c1cc(-c2ccc(O)c(-c3c(O)cc(O)c4c(=O)cc(-c5ccc(O)cc5)oc34)c2)oc2cc(O)cc(O)c12` [AMENTOFLAVONE] as the molecule, how does the Ki [1] read?
Answer: 36.5 nM

Question: With `C[C@@H]1O[C@@H](O[C@H]2C(=O)c3c(O)cc(O)cc3O[C@@H]2c2ccc(O)c(O)c2)[C@H](O)[C@H](O)[C@H]1O` [ASTILBIN] as the molecule, how does the Time (Rattus norvegicus [2]) read?
Answer: 148.6 s

Question: And the Time (Rattus norvegicus [3])?
Answer: 163.7 s

Question: Which Time (Rattus norvegicus [4]) does the source give for `Cc1cc(O)c2c(=O)c3c(O)cc(O)c4c5c(O)cc(O)c6c(=O)c7c(O)cc(C)c8c1c2c(c34)c(c78)c65` [HYPERICIN] here?
Answer: 154.7 s

Question: And the Papp B→A [5]?
Answer: 12 ×10⁻⁶ cm/s

Question: And the IC50 (Cytochrome P450 3A4)?
Answer: 8700 nM

Question: And the IC50 [6]?
Answer: 300 nM

Question: And the Activity (Rattus norvegicus [7])?
Answer: 16%

Question: What about the Papp A→B [8] of the same molecule?
Answer: 0.25 ×10⁻⁶ cm/s

Question: What about the concentration at 4.5 h [9] of the same molecule?
Answer: 6 ng/mL

Question: What about the Time (Rattus norvegicus [10]) of the same molecule?
Answer: 110.2 s

Question: What about the Time (Rattus norvegicus [11]) of the same molecule?
Answer: 147.8 s

Question: And the Activity (Rattus norvegicus [12])?
Answer: 11%

Question: And the Ki (D(3) dopamine receptor)?
Answer: 34.5 nM

Question: And the IC50 [13]?
Answer: 300 nM

Question: For `O=c1c(O[C@@H]2O[C@H](CO)[C@H](O)[C@H](O)[C@H]2O)c(-c2ccc(O)c(O)c2)oc2cc(O)cc(O)c12` [HYPEROSIDE], which Time (Rattus norvegicus [14]) is on record?
Answer: 158.8 s

Question: And the Time (Rattus norvegicus [15])?
Answer: 109.5 s

Question: And the Time (Rattus norvegicus [16])?
Answer: 149.2 s

Question: And the Time (Rattus norvegicus [17])?
Answer: 133.7 s

Question: And the Time (Rattus norvegicus [18])?
Answer: 101.2 s

Question: Which Time (Rattus norvegicus [19]) does the source give for `CN(C)CCCN1c2ccccc2CCc2ccccc21` [IMIPRAMINE] here?
Answer: 95.4 s

Question: And the Time (Rattus norvegicus [20])?
Answer: 77.5 s

Question: And the Time (Rattus norvegicus [21])?
Answer: 86.1 s

Question: And the Time (Rattus norvegicus [22])?
Answer: 97.1 s

Question: With `O=c1c(O[C@@H]2O[C@H](CO)[C@@H](O)[C@H](O)[C@H]2O)c(-c2ccc(O)c(O)c2)oc2cc(O)cc(O)c12` [ISOQUERCETIN] as the molecule, how does the Time (Rattus norvegicus [2]) read?
Answer: 100.4 s

Question: For `O=C(O)[C@H]1O[C@@H](Oc2c(-c3ccc(O)c(O)c3)oc3cc(O)cc(O)c3c2=O)[C@H](O)[C@@H](O)[C@@H]1O` [MIQUELIANIN], which Ki [23] is on record?
Answer: 4060 nM

Question: With `O=c1c(O)c(-c2ccc(O)c(O)c2)oc2cc(O)cc(O)c12` [QUERCETIN] as the molecule, how does the Ki (D(4) dopamine receptor) read?
Answer: 7850 nM

Question: For `C[C@@H]1O[C@@H](Oc2c(-c3ccc(O)c(O)c3)oc3cc(O)cc(O)c3c2=O)[C@H](O)[C@H](O)[C@H]1O` [QUERCITRIN], which Time (Rattus norvegicus [2]) is on record?
Answer: 149.9 s

Question: What about the Time (Rattus norvegicus [3]) of the same molecule?
Answer: 162.3 s
